Most compounds without a hit are left out; they make up all but 2.3% or so of the library.
bovine MsrA act: bovine MsrA enzyme activators, primary screen, biochemical, absorbance, HTS; Methionine sulfoxide reductase A (Bos taurus); purified bovine MsrA, absorbance read-out; activation, % at 10.6 µM; hit rate 0.3% among 360,000; in the data active = activation above about 7.5%
MC4R antagonist: MC4R antagonists of cAMP signaling, primary screen, cell-based, TR-FRET, antagonist arm of biased-ligand search; Melanocortin receptor 4 (Homo sapiens), P32245; MC4R-expressing cells, MTII-stimulated cAMP, LANCE TR-FRET; inhibition, % at 6.5 µM; hit rate 0.48% among 360,000; AID 540295, 2011;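 active = inhibition above its plate's cutoff, the mean of tested wells on that plate plus 3 SD, cut at about 29% in these data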
Target sequence (P32245 whole entry, looked up): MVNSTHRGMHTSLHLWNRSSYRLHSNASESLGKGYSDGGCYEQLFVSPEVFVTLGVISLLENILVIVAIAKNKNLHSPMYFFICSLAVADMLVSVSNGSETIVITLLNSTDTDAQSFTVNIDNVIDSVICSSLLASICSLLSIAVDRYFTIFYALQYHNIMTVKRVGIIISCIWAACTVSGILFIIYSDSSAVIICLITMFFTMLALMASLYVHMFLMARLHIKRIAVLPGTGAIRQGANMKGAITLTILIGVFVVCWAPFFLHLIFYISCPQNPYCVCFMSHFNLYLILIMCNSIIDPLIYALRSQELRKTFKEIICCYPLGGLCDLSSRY
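Material: U2OS-MC4R stable cell line | Reagent: Melanotan II challenge after compound preincubation | Doses: One concentration, 6.5 µM nominal | Incubation: 30-min compound preincubation, 1-h Melanotan II challenge, 1-h detection, room temperature | Signal: TR-FRET cAMP assay | Replicates: One well per compound, no replicates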
MC4R barr agon: MC4R agonists recruiting beta-arrestin, primary screen, cell-based, luminescence, agonist arm of biased-ligand search; U2OS MC4R beta-arrestin complementation; percent of melanotan II response, DMSO zero; activation, % at 8.9 µM; hit rate 0.98% among 360,000; Melanocortin receptor 4 (Homo sapiens), P32245;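 active = activation above a per-plate cutoff, the mean activation of sample wells on that plate plus 3 SD, cut at about 8% in these data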
MsrA inh: bovine MsrA enzyme inhibitors, primary screen, biochemical, absorbance, HTS. purified bovine MsrA, absorbance read-out. hit rate 0.75% among 360,000. Methionine sulfoxide reductase A (Bos taurus). inhibition, % at 15.5 µM; in the data active = inhibition above about 4.5%
U2OS cAMP counter: nonselective cAMP signaling inhibitors, parental cells, counter-screen for MC4R biased antagonist project, cell-based, TR-FRET, U2OS, forskolin, triplicate | shares compounds with MC4R antagonist | LANCE TR-FRET | inhibition, % at 6.5 µM | hit rate 26% among 1,600 | AID 602193, 2012;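 active = mean inhibition over triplicates above the low-control well mean plus 3 SD, set per campaign, cut at about 13% in these data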;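 also: signal is single emission at 671 nm which falls as cellular cAMP rises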
MC4R cAMP antag: MC4R cAMP antagonists, retest, confirmation, cell-based, TR-FRET; shares compounds with MC4R antagonist; MC4R-expressing cells, MTII-stimulated cAMP; inhibition, % at 6.5 µM; hit rate 27% among 1,600; in the data active = inhibition above about 29%
Of the large screens only hits and unclear results are named; the others gave an inactive call (follow-up assays come after a bar, where shown).

NS(=O)(=O)c1ccc2nc(NC(=O)CS(=O)(=O)c3ccccc3)sc2c1	none
COC(=O)c1cc2ccc(OC)cc2c2cc(OC)c(OC)cc12	MC4R antagonist 33.8 | U2OS cAMP counter inactive | MC4R cAMP antag inactive
Cc1ccc(NC(=O)c2nc(S(=O)(=O)Cc3ccccc3C)ncc2Cl)cc1C	MC4R antagonist 31.9 | U2OS cAMP counter 30.3 | MC4R cAMP antag inactive
CCNC(=S)N/N=C/c1ccc(-c2ccccc2)o1	none
Clc1cc(-c2ccccc2)nc(-c2ccccc2)n1	MC4R antagonist 30.0 | U2OS cAMP counter 16.6 | MC4R cAMP antag 29.4
Cc1ccc(S(=O)(=O)Oc2ccc(/C=N/N=C3/NC(=O)C(CC(=O)O)S3)cc2)cc1 (stereo not drawn)	none
CCOC(=O)c1c(N)sc(C(N)=O)c1C	none
Cc1[nH]nc(S(=O)CC(=O)O)c1[N+](=O)[O-] (stereo not drawn)	MC4R antagonist 31 | U2OS cAMP counter inactive | MC4R cAMP antag inactive
Cn1cc(-c2cnc3c(NC=O)cc(-c4cccc(C(F)(F)F)c4)cn23)cn1	none
O=C1CC(c2ccccc2)CC(O)=C1C=NCC1CCCO1 (stereo not drawn)	none
CCc1ccc2nc(SCC(=O)N3CCCCC3)c(C#N)cc2c1	none
CCC1(C)Cc2ccccc2-c2[nH]c(=S)[nH]c(=O)c21 (stereo not drawn)	MC4R antagonist 29 | U2OS cAMP counter 20 | MC4R cAMP antag 47
CCN1CCN(C(=O)/C=C/c2ccc(C(C)C)cc2)CC1	none
O=C(Nc1ccc(O)c(-c2nc3ccccc3s2)c1)c1cc(=O)c2ccccc2o1	none
CCN1C(=O)[C@H]2[C@@H](c3ccccc3)N3C(=O)N(c4cccc(F)c4)C(=O)[C@@]3(CC(C)C)[C@H]2C1=O	none (no result: MsrA inh)
Cc1cccc(CNc2ncc(-c3cccc([N+](=O)[O-])c3)n2C)c1	MC4R antagonist 32.7 | U2OS cAMP counter inactive | MC4R cAMP antag inactive
COC(=O)CSc1nnc(-c2ccc(S(=O)(=O)NCc3cccs3)cc2)o1	MC4R antagonist 43.0 | U2OS cAMP counter 17.4 | MC4R cAMP antag 44.0
COc1cc(C(=O)NCC(=O)N/N=C/c2c(C)[nH]c3ccccc23)cc(OC)c1OC	none
CCOC(=O)N1CCC(N2CCCC(CO)(Cc3cccc(Cl)c3)C2)CC1 (stereo not drawn)	MC4R antagonist 33.5 | U2OS cAMP counter inactive | MC4R cAMP antag inactive
CCS(=O)(=O)c1ncc(Cl)c(C(=O)Nc2ccc(S(=O)(=O)N3CCC(C)CC3)cc2)n1	MC4R antagonist 56.0 | U2OS cAMP counter inactive | MC4R cAMP antag 38.5
CC(=O)Nc1ccc(NS(=O)(=O)c2ccc(OC(C)C(=O)N3CCOCC3)cc2)cc1 (stereo not drawn)	none
CCN(/N=C/c1ccc(Cl)cc1)c1cc(=O)n(C)c(=O)[nH]1	none
NS(=O)(=O)c1ccc(NC(=O)Nc2cccc(Cl)c2)cc1	none
NNC(=O)CNC(=O)C12CC3CC(CC(C3)C1)C2	MC4R antagonist 29.4 | U2OS cAMP counter inactive | MC4R cAMP antag inactive
CCOC(=O)/C(=N\Nc1ccccc1Cl)N1CCN(c2ccccc2OC)CC1	MC4R antagonist 29.3 | U2OS cAMP counter inactive | MC4R cAMP antag inactive
O=c1[nH]ncc(N/N=C\c2cccnc2)c1Cl	none
CC(C)(C)c1ccc2c(c1)OC(C(=O)N/N=C\c1ccccn1)CO2 (stereo not drawn)	none
Nc1ncc(Br)cc1Br	none
Brc1cc(-c2ccccc2)nc(-c2ccccc2)n1	MC4R antagonist 35.7 | U2OS cAMP counter 18.5 | MC4R cAMP antag 36.4
CC(C)c1nnc(NC(=O)c2nc(S(=O)(=O)Cc3ccccc3)ncc2Cl)s1	MC4R antagonist 51.0 | U2OS cAMP counter 24.6 | MC4R cAMP antag 47.1
CCCCNC(=O)CC1S/C(=N/N=C/c2ccc(OC)cc2)NC1=O (stereo not drawn)	none
Cc1cc(C)n2nc(C(=O)NNC(=O)c3ccc(Cl)cc3)nc2n1	MC4R antagonist 36 | U2OS cAMP counter inactive | MC4R cAMP antag inactive
CC(C)[C@H](NC(=O)OC(C)(C)C)c1nnc(S(=O)(=O)Cc2c(F)cccc2Cl)o1	MC4R antagonist 64.2 | U2OS cAMP counter 27.5 | MC4R cAMP antag 33.8

High-throughput results: PubChem, The Scripps Research Institute Molecular Screening Center
